Experiments:
Assay type in all cases: functional
[1] = tested on: Rattus norvegicus; test: Percentage reduction of thrombus formation by weight in rat (intraperitoneal administration); set-up: concentration or dose not given beside the values
How it was run: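 Rat venous stasis thrombosis model using a factor Xa thrombogenic challenge 4 h after intraperitoneal dosing in carboxymethylcellulose at 5 mL/kg. Dose was 100 mg/kg when the mouse lethal dose exceeded 800 mg/kg, otherwise 1/10 of LD50. Body temperature was kept near 37 °C. Thrombus was excised from the split vein, dried 24 h at 55 °C and weighed. Read-out is % reduction in thrombus weight, with 5–10 rats per lot.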

[2] = tested on: Rattus norvegicus; test: Antithrombotic activity was determined at 100 mg/kg for nonlethal dose in rat
How it was run: (§1)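 Rats received 100 mg/kg intraperitoneally in (carboxymethyl)cellulose (5 mL/kg), for substances with a mouse lethal dose above 800 mg/kg. Factor Xa was injected 4 h later to induce venous thrombosis, with body temperature near 37 °C. Clamps were placed 15 min after partial flow was restored. The thrombus was excised, dried 24 h at 55 °C and weighed. The result is % reduction of thrombus weight, with 5–10 rats per lot.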

[3] = tested on: Rattus norvegicus; test: Antithrombotic activity at 100 mg/kg in rat; how it was run: as §1
[4] = tested on: Rattus norvegicus; test: Antithrombotic activity at 1/10 mg/kg in rat
How it was run: (§2)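 Rat venous thrombosis model with factor Xa as the thrombogenic stimulus, injected 4 h after intraperitoneal dosing in (carboxymethyl)cellulose vehicle (5 mL/kg). Dose was 1/10 of the mouse LD50. Body temperature was kept near 37 °C. The vein was clamped 15 min after partial flow was restored. The thrombus was dried 24 h at 55 °C and weighed. The result is % reduction of thrombus weight, with 5–10 rats per lot.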

[5] = tested on: Rattus norvegicus; test: Antithrombotic activity at 1/10 mg/kg for lethal dose in rat; how it was run: as §2
[6] = tested on: Rattus norvegicus; test: Antithrombotic activity at 100 mg/kg for nonlethal dose in rat; how it was run: as §1
[7] = tested on: Rattus norvegicus; test: Effective dose administered by intravenous route before injection of thrombogenic agent in rat model
How it was run: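 Intravenous dosing in rats at various times before the factor Xa thrombogenic challenge. Thrombus was isolated from the vein segment, dried 24 h at 55 °C and weighed. ED50 was calculated by linear regression with 95% confidence limits.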

[8] = tested on: Rattus norvegicus; test: Effective dose administered orally (4h before injection of the thrombotic stimulus) with reduced thrombus weight in dose-related manner; settings: po

| SMILES | Activity [1] | LD0 [2] | further results |
| --- | --- | --- | --- |
| O=C(c1ccc(O[C@@H]2OC[C@@H](O)[C@H](O)[C@H]2O)cc1)c1ccc(C(F)(F)F)cc1 | 0% | >800 mg | – |
| O=[N+]([O-])c1cccc(C(O)c2ccc(O[C@@H]3OC[C@@H](O)[C@H](O)[C@H]3O)cc2)c1 (some centres undefined) | 63% | – | LD50 [3]: 600 mg |
| O=C(c1ccccc1)c1ccc(O[C@@H]2OC[C@@H](O)[C@H](O)[C@H]2O)cc1 | 77% | – | LD50 [4]: 750 mg |
| O=C(c1ccc(O[C@@H]2OC[C@@H](O)[C@H](O)[C@H]2O)cc1)c1ccc([N+](=O)[O-])cc1 | 0% | >800 mg | – |
| O=C(c1ccc(O[C@@H]2O[C@H](CO)[C@@H](O)[C@H](O)[C@H]2O)cc1)c1ccc([N+](=O)[O-])cc1 | 0% | >800 mg | – |
| O=C(c1ccccc1)c1ccc(O[C@@H]2O[C@H](CO)[C@@H](O)[C@H](O)[C@H]2O)cc1 | 25% | >800 mg | – |
| O=C(c1ccc(O[C@@H]2OC[C@@H](O)[C@H](O)[C@H]2O)cc1)c1ccc(Cl)cc1Cl | 18% | >800 mg | – |
| Cc1ccccc1C(=O)c1cccc(O[C@@H]2OC[C@@H](O)[C@H](O)[C@H]2O)c1 | 0% | >800 mg | – |
| O=C(c1ccc(O[C@@H]2OC[C@@H](O)[C@H](O)[C@H]2O)cc1)c1ccccc1Cl | 76% | >800 mg | – |
| O=C(c1ccc([N+](=O)[O-])cc1)c1cccc(O[C@@H]2OC[C@@H](O)[C@H](O)[C@H]2O)c1 | 61% | >800 mg | – |
| O=C(c1ccc(O[C@@H]2O[C@H](CO)[C@H](O)[C@H](O)[C@H]2O)cc1)c1ccc([N+](=O)[O-])cc1 | 0% | >800 mg | – |
| O=C(c1ccc(Cl)cc1)c1ccc(O[C@@H]2OC[C@@H](O)[C@H](O)[C@H]2O)cc1 | 37% | >800 mg | – |
| O=C(c1ccc(O[C@H]2OC[C@@H](O)[C@H](O)[C@H]2O)cc1)c1ccc([N+](=O)[O-])cc1 | 38% | – | LD50 [5]: 600 mg |
| O=[N+]([O-])c1cccc(Cc2ccc(O[C@@H]3OC[C@@H](O)[C@H](O)[C@H]3O)cc2)c1 | 32% | >800 mg | – |
| COc1ccc(Cc2ccc(O[C@@H]3OC[C@@H](O)[C@H](O)[C@H]3O)cc2)cc1 | 43% | >800 mg | – |
| O[C@@H]1[C@@H](O)[C@H](Oc2ccc(Cc3ccccc3Cl)cc2)OC[C@H]1O | 0% | >800 mg | – |
| O=C(c1ccc(O[C@@H]2O[C@H](CO)[C@H](O[C@@H]3O[C@H](CO)[C@@H](O)[C@H](O)[C@H]3O)[C@H](O)[C@H]2O)cc1)c1ccc([N+](=O)[O-])cc1 | 17% | >800 mg | – |
| COc1ccc(C(=O)c2ccc(O[C@@H]3OC[C@@H](O)[C@H](O)[C@H]3O)cc2)cc1 | 44% | >800 mg | – |
| O=C(c1ccc(Cl)cc1)c1cccc(O[C@@H]2OC[C@@H](O)[C@H](O)[C@H]2O)c1 | 0% | – | LD50 [6]: 220 mg |
| OC(c1ccccc1)c1cccc(O[C@@H]2OC[C@@H](O)[C@H](O)[C@H]2O)c1 (some centres undefined) | 19% | >800 | – |
| OC(c1ccc(O[C@@H]2OC[C@@H](O)[C@H](O)[C@H]2O)cc1)c1ccccc1Cl (some centres undefined) | 51% | >800 mg | – |
| O=C(c1ccc(O[C@H]2O[C@H](CO)[C@@H](O)[C@H](O)[C@@H]2O)cc1)c1ccc([N+](=O)[O-])cc1 | 0% | >800 mg | – |
| Cc1ccc(C(=O)c2ccc(O[C@@H]3OC[C@@H](O)[C@H](O)[C@H]3O)cc2)cc1 | 0% | >800 mg | – |
| Cc1cc(C(=O)c2ccccc2C)ccc1O[C@@H]1OC[C@@H](O)[C@H](O)[C@H]1O | 62% | – | – |

| SMILES | Activity [1] | LD0 [2] | further results |
| --- | --- | --- | --- |
| O=C(c1ccc(O[C@@H]2O[C@H](CO)[C@@H](O)[C@H](O)[C@@H]2O)cc1)c1ccc([N+](=O)[O-])cc1 | 0% | >800 mg | – |
| O[C@@H]1[C@@H](O)[C@H](Oc2cccc(Cc3ccccc3)c2)OC[C@H]1O | 39% | – | LD50 [3]: 200 mg |
| O[C@@H]1[C@@H](O)[C@H](Oc2ccc(Cc3ccccc3)cc2)OC[C@H]1O | 12% | >800 mg | – |
| O=C(c1ccc(Cl)cc1)c1ccc(O[C@@H]2O[C@H](CO)[C@H](O)[C@H](O)[C@H]2O)cc1 | 0% | >800 mg | – |
| O=C(c1ccccc1)c1cccc(O[C@@H]2OC[C@@H](O)[C@H](O)[C@H]2O)c1 | 60% | >800 mg | – |
| O=C(O)C1OC(OC2C(COS(=O)(=O)O)OC(CO)C(NS(=O)(=O)O)C2O)C(OS(=O)(=O)O)C(O)C1CO (centres undefined) | – | – | ED50 [7]: 0.15 mg/kg |
| C[C@@H]1O[C@H](Oc2ccc(C(=O)c3ccc([N+](=O)[O-])cc3)cc2)[C@H](O)[C@H](O)[C@H]1O | 0% | >800 mg | – |
| O=C(c1ccc(OC2O[C@H](CO)[C@@H](O[C@@H]3O[C@H](CO)[C@H](O)[C@H](O)[C@H]3O)[C@H](O)[C@H]2O)cc1)c1ccc([N+](=O)[O-])cc1 (some centres undefined) | 0% | >800 mg | – |
| O=C(c1ccc(O[C@@H]2OC[C@@H](O)[C@H](O)[C@H]2O)cc1)c1cccc([N+](=O)[O-])c1 | 39% | >800 mg | – |
| Cc1cc(C(O)c2ccccc2C)ccc1O[C@@H]1OC[C@@H](O)[C@H](O)[C@H]1O (some centres undefined) | 14% | – | LD50 [3]: 450 mg |
| O[C@@H]1[C@@H](O)[C@H](Oc2cccc(Cc3ccc(Cl)cc3)c2)OC[C@H]1O | 46% | – | LD50 [3]: 500 mg |
| O=[N+]([O-])c1ccc(Cc2ccc(O[C@@H]3OC[C@@H](O)[C@H](O)[C@H]3O)cc2)cc1 | 80% | – | LD50 [3]: 650 mg; ED50 [8]: 24 mg/kg |
| O=[N+]([O-])c1ccc(C(O)c2ccc(O[C@@H]3OC[C@@H](O)[C@H](O)[C@H]3O)cc2)cc1 (some centres undefined) | 80% | >800 mg | ED50 [7]: 17.8 mg/kg; ED50 [8]: 48 mg/kg |
| O[C@@H]1[C@@H](O)[C@H](Oc2ccc(Cc3ccc(Cl)cc3Cl)cc2)OC[C@H]1O | 25% | – | LD50 [3]: 640 mg |
| OC(c1ccc(Cl)cc1)c1cccc(O[C@@H]2OC[C@@H](O)[C@H](O)[C@H]2O)c1 (some centres undefined) | 0% | >800 mg | – |
| OC(c1ccc(Cl)cc1)c1ccc(O[C@@H]2OC[C@@H](O)[C@H](O)[C@H]2O)cc1 (some centres undefined) | 39% | >800 mg | – |
| Cc1ccc(C(=O)c2cccc(O[C@@H]3OC[C@@H](O)[C@H](O)[C@H]3O)c2)cc1 | 0% | >800 mg | – |
| O[C@@H]1[C@@H](O)[C@H](Oc2ccc(Cc3ccc(Cl)cc3)cc2)OC[C@H]1O | 22% | >800 mg | – |
| O=C(c1ccc(Cl)cc1)c1ccc(O[C@@H]2O[C@H](CO)[C@@H](O)[C@H](O)[C@H]2O)cc1 | 0% | >800 mg | – |
| OC(c1ccc(O[C@@H]2OC[C@@H](O)[C@H](O)[C@H]2O)cc1)c1ccc(Cl)cc1Cl (some centres undefined) | 37% | – | LD50 [3]: 350 mg |
| N#Cc1ccc(C(=O)c2ccc(O[C@@H]3OC[C@@H](O)[C@H](O)[C@H]3O)cc2)cc1 | 0% | – | – |
| OC(c1ccccc1)c1ccc(O[C@@H]2OC[C@@H](O)[C@H](O)[C@H]2O)cc1 (some centres undefined) | 37% | >800 mg | – |
| Cc1ccc(O[C@@H]2OC[C@@H](O)[C@H](O)[C@H]2O)c(C(=O)c2ccccc2C)c1 | 0% | >800 mg | – |

— ChEMBL document CHEMBL1127013, “Glycosylated derivatives of benzophenone, benzhydrol, and benzhydril as potential venous antithrombotic agents” (1993)
